# Measurements: ChEMBL document CHEMBL4513216, “Probing the Open Global Health Chemical Diversity Library for Multistage-Active Starting Points for Next-Generation Antimalarials” (ACS Infect Dis, 2020)
# Assay: Toxicity liver stage against HepG2, at 10uM
# Assay type: cell-based
# Design: test concentration 10 uM, cell line HepG2-A16-CD81EGFP
# Conditions: human, HepG2-A16-CD81EGFP cells; read-out: INHIBITION
# Procedure, shortened: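 Uninfected HepG2-A16-CD81EGFP cells, 3 × 10^3 per well, 1536-well, plated on prespotted compound at 10 μM final, parasite-free screening media added to match infected plates; puromycin 10 μM positive, DMSO 0.5% negative; run in parallel with 48 h PbLuc assay at 37 °C, 5% CO2; viability by CellTiter-Glo luminescence, normalized to controls.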
row,SMILES,cytotoxicity at 10 µM
1,COc1ccccc1-c1cc(C(=O)N(C)C)c2cnn(C)c2n1,10.6%
2,O=c1oc(-c2ccc(F)cc2)nn1CN1CCN(CC2CC2)CC1,1.44%
3,O=c1cc2c(nn1CN1CCN(c3ccc(F)cc3)CC1)CCC2,-2.15%
4,Cn1cc(CN2CCN3C[C@H](Oc4cccnc4)C[C@H]3C2)cn1,3.07%
5,Cc1cc(CN2C[C@@H]3COC[C@]3(CNS(C)(=O)=O)C2)no1,-71.2%
6,O=C(NC1CC1)[C@@H]1CCO[C@@H]2CCN(C3CCCC3)C[C@H]21,13.3%
7,Cc1cccc(OCCC(=O)NCC(C)(C)C(N)=O)c1,-6.38%
8,O=C(Nc1cc(CCC2CCN(CCO)CC2)ccn1)c1ccccn1,-4.03%
9,COc1cccc(-n2nnc(C(=O)N3CCN(C(C)=O)CC3)c2C)c1,-13.2%
10,CN(C1CCCCC1)S(=O)(=O)NCC1Cc2ccccc2O1 (centres undefined),4.19%
11,COc1cccc(CC(=O)N2Cc3nccn3CC(CN(C)C)C2)c1 (centres undefined),-135%
12,N#Cc1ccc(CN2CCC(c3ccnn3CCO)CC2)cc1,-1.72%
13,O[C@@H]1C[C@H]2CN(Cc3ccsc3)[C@@H](Cc3ccccc3)CN2C1,-2.13%
14,CC1=NOC(C(=O)N2CCC(O)(c3ccc4nc(C)ccc4c3)CC2)C1 (centres undefined),2.12%
15,Cc1ccc(OC2(C(=O)O)CCN(C(=O)c3ccccc3F)CC2)cn1,2.75%
16,CCCNC(=O)c1nn(CC)cc1NC(=O)c1c(C)nn(C)c1C,-7.95%
17,NC(=O)C1=NC2=NS(=O)(=O)c3ccccc3N2N1Cc1ccc(Br)cc1,8.34%
18,Cc1ccc(OCC(=O)NCc2ccco2)nc1,-0.224%
19,CCc1c(C)sc2ncnc(N3CC[C@@H](N4CCOCC4)[C@H](O)C3)c12,-4.24%
20,CN(C)c1cc(C(=O)NCC2(c3ccc(F)cc3)CC2)ccn1,8.59%
21,Cc1ccc(NC(=O)Cn2ncc(SCC(N)=O)c(Cl)c2=O)c(F)c1,-7.21%
22,Cc1cc(C)n(CC(=O)N2CCC(c3cc4cccnc4[nH]3)CC2)n1,16.8%
23,CSc1[nH]nc(NC(=O)c2cccnc2)c1C#N,-4.87%
24,Cc1n[nH]cc1CNC(=O)[C@H]1CCCCN1C(=O)OC(C)(C)C,-0.311%
25,Cc1cc(NC(=O)NCC(C(C)C)N2CCOCC2)n(C)n1 (centres undefined),-17.2%
26,Cc1cc(NC(=O)CCN2CCCC2Cn2cccn2)no1 (centres undefined),-5.09%
27,Cc1cc(C(=O)N2CCCC2CN2CCCC2)no1 (centres undefined),10%

row,SMILES,cytotoxicity at 10 µM
1,O=c1[nH]c(-c2ccncc2)ncc1-c1ccnc(NC2CCCCC2)n1,-9.24%
2,CN(C)C(=O)N1Cc2ccccc2C2(CCN(C3CCOCC3)CC2)C1,7.21%
3,CN(C)c1cc2c(nn1)CCN(C(=O)c1cc3c(s1)CCCC3)C2,-6.3%
4,O=C(c1cscn1)N1CCC(Cn2cc(-c3ccsc3)nn2)CC1,0.259%
5,CCOC1COC2(CCN(C(=O)c3cccc(C)n3)CC2)C1 (centres undefined),6.24%
6,CCCNC(=O)CCc1ccnc2ccccc12,5.25%
7,Cc1cnn(CC2CCCN2CC(=O)N(C)Cc2ccc(C)o2)c1 (centres undefined),-7.19%
8,CC(C)N(C)C(=O)C1=NOC2(CCN(C(=O)c3ccncc3)C2)C1 (centres undefined),-0.237%
9,Cn1cccc1C(=O)N1CCC2(CC1)CCN2S(C)(=O)=O,8.73%
10,Cc1nnsc1CN(C)C(=O)CCn1cnc2ccccc21,14.7%
11,COC[C@@]12CC[C@@H](N3CCOCC3)C[C@H]1CCN(c1ncccn1)C2,-11.9%
12,CC(C)n1ccnc1CN1CCCN(C(=O)c2cscn2)CC1,-1.63%
13,COc1c(CNC2CCCOc3ccc(F)cc32)c(C(C)C)nn1C (centres undefined),-5.83%
14,CS(=O)(=O)CCSc1n[nH]c(-c2ccc3c(c2)CCC3)n1,-2.14%
15,CCCc1nnc(NC2CCN(C3CCSCC3)CC2)o1,-1.38%
16,Cc1oncc1C(=O)NCC1(O)CCc2ccccc2C1 (centres undefined),-6.29%
17,c1ccc(O[C@H]2CO[C@@]3(CCCN(Cc4nccs4)C3)C2)nc1,-71.3%
18,O=c1cc(Cn2ccnc2)nc2n1CCCN(Cc1ccsc1)C2,-0.808%
19,CO[C@H]1CN(C(=O)c2ccc3oc(C)cc3c2)CC[C@@]12CCCO2,0.153%
20,N#Cc1cnc(NCCCN2C(=O)COc3ccccc32)c(Cl)c1,-3.64%
21,CCc1cnc(N2CCC3(CC2)CCN(c2cnn(C)c2)C3=O)nc1,-2.2%
22,CN1CCC(c2n[nH]cc2-c2ccnc(N)c2)C1 (centres undefined),3.79%
23,Cc1ccc(-c2nnc(CN3CCCCC3Cn3cncn3)o2)cc1 (centres undefined),3.84%
24,COCCN(Cc1ccc(C)o1)C(=O)Nc1nnc(C(F)F)s1,1.24%
25,CN1CCN(Cc2cccc(NCc3ncc[nH]3)c2)CC1,-6.44%
26,Cc1csc2c(C3CCCN(C(=O)CCn4cncn4)C3)nc(C)n12 (centres undefined),7.96%
27,CCC(C)N(Cc1sccc1C)C(=O)c1cnc[nH]1 (centres undefined),5.55%
